Assay results from ChEMBL document CHEMBL2069305, “Discovery and optimization of a series of liver X receptor antagonists” (Bioorg Med Chem Lett, 2012).
Each block holds one compound with its values, some of them ahead of it.

Tests used:
[1] = Clearance in Sprague-Dawley rat at 0.5 mg/kg, iv; assay type: ADME, organism-based; parameters: dose 0.5 mg/kg, route intravenous; settings: in vivo
Outline: (§1)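 Single intravenous dose of 0.5 mg/kg in rats; three animals per study.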

[2] = Mean residence time in Sprague-Dawley rat at 0.5 mg/kg, iv; assay type: ADME, organism-based; parameters: dose 0.5 mg/kg, route intravenous; settings: in vivo; outline: as §1
[3] = Volume of distribution at steady state in Sprague-Dawley rat at 0.5 mg/kg, iv; assay type: ADME, organism-based; parameters: dose 0.5 mg/kg, route intravenous; settings: in vivo, read-out: Vdss; outline: as §1
[4] = Oral bioavailability in Sprague-Dawley rat at 5 mg/kg; assay type: ADME, organism-based; settings: in vivo
Outline: (§2)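 Male Sprague–Dawley rats given a single oral dose of 5 mg/kg; three animals per study.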

[5] = AUC in Sprague-Dawley rat at 5 mg/kg, po; assay type: ADME, organism-based; parameters: dose 5 mg/kg, route oral; settings: plasma; outline: as §2
[6] = Metabolic stability in rat liver microsomes assessed as compound remaining at 1 uM after 30 mins; assay type: ADME, Microsome; settings: read-out: Stability
[7] = biological target: T1, Oxysterols receptor LXR-beta (Homo sapiens, UniProt P55055); assay: Displacement of [3H]N-(4-(1,1,1,3,3,3-hexafluoro-2-hydroxypropan-2-yl)phenyl)-N-methylbenzenesulfonamide from GST-tagged LXRbeta ligand binding domain after 1 hr by scintillation proximity assay
T1 sequence (P55055 whole entry): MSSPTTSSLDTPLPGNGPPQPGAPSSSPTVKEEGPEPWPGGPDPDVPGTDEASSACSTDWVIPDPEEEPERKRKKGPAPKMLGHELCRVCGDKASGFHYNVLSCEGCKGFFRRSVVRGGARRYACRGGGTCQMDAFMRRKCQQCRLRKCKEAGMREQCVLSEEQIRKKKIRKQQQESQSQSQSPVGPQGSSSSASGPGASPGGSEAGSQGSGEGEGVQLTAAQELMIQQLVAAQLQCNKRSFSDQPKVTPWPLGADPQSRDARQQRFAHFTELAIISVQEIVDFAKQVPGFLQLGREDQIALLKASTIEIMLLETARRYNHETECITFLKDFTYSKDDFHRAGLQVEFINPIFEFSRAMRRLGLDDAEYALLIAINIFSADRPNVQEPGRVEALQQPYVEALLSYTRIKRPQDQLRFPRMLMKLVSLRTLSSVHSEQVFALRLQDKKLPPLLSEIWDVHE

[8] = tested on: HEK293; assay: Cytotoxicity against human HEK293 cells; assay type: cell-based
[9] = AUC in Sprague-Dawley rat at 0.5 mg/kg, iv; assay type: ADME, organism-based; parameters: dose 0.5 mg/kg, route intravenous; settings: plasma; outline: as §1
[10] = tested on: Liver microsomes; assay: Drug metabolism in rat liver microsomes assessed as isobutyl-hydroxylation; assay type: ADME, Microsome
[11] = tested on: Liver microsomes; assay: Drug metabolism in rat liver microsomes assessed as oxidative cleavage of isobutyl group; assay type: ADME, Microsome
[12] = biological target: T1, Oxysterols receptor LXR-beta; assay: Antagonist activity at LXRbeta ligand binding domain expressed in HEK293 cells coexpressing GAL4 assessed as decrease in […]N-(4-(1,1,1,3,3,3-hexafluoro-2-hydroxypropan-2-yl)phenyl)-N-methylbenzenesulfonamide-induced activity after 20 hrs by luciferase reporter gene assay; assay type: cell-based

clearance [1]: 18.3 mL/min/kg
MRT [2]: 2.2 h
Vd [3]: 2.3 L/kg
bioavailability [4]: 31%
AUC [5]: 1380 ng·h/mL
remaining at 0.5 h, 1 µM [6]: > 95%
SMILES: CS(=O)(=O)c1ccc(C#CC(O)(c2ccc(N(CC3CC3)S(=O)(=O)c3ccccc3)cc2)C(F)(F)F)cc1 (stereo unspecified)

IC50 [7]: > 30 µM
SMILES: CC(C)CC#CC(O)(c1ccc(N(C)S(=O)(=O)c2ccccc2)cc1)C(F)(F)F (stereo unspecified)

IC50 [7]: > 10 µM
SMILES: CN(c1ccc(C(O)(Cc2ccccc2)C(F)(F)F)cc1)S(=O)(=O)c1ccccc1 (stereo unspecified)

IC50 [7]: > 10 µM
SMILES: CN(c1ccc(C(C)(O)C(F)(F)F)cc1)S(=O)(=O)c1ccccc1 (stereo unspecified)

remaining at 0.5 h, 1 µM [6]: < 5%
SMILES: CS(=O)(=O)c1ccc(C#CC(O)(c2ccc(N(CC3CCC3)S(=O)(=O)c3ccccc3)cc2)C(F)(F)F)cc1 (stereo unspecified)

clearance [1]: 80 mL/min/kg
MRT [2]: 1.3 h
Vd [3]: 4.4 L/kg
AUC [9]: 102 ng·h/mL
Drug metabolism [10]: Active
Drug metabolism [11]: Active
bioavailability [4]: 9%
AUC [5]: 86 ng·h/mL
remaining at 0.5 h, 1 µM [6]: < 5%
SMILES: CC(C)CN(c1ccc(C(O)(C#Cc2ccc(S(C)(=O)=O)cc2)C(F)(F)F)cc1)S(=O)(=O)c1ccccc1 (stereo unspecified)
Activity [8]: Non-toxic

IC50 [7]: > 10 µM
IC50 [12]: > 10 µM
SMILES: CC(C)CN(c1ccc(C(O)(C#Cc2ccc(S(=O)(=O)c3ccccc3)cc2)C(F)(F)F)cc1)S(=O)(=O)c1cccc(C#N)c1 (stereo unspecified)

IC50 [7]: > 10 µM
SMILES: CN(c1ccc(C(O)(c2ncc[nH]2)C(F)(F)F)cc1)S(=O)(=O)c1ccccc1 (stereo unspecified)

remaining at 0.5 h, 1 µM [6]: 42%
SMILES: CS(=O)(=O)c1ccc(C#CC(O)(c2ccc(N(CCC(F)(F)F)S(=O)(=O)c3ccccc3)cc2)C(F)(F)F)cc1 (stereo unspecified)

remaining at 0.5 h, 1 µM [6]: 85%
SMILES: CS(=O)(=O)c1ccc(C#CC(O)(c2ccc(N(CC(F)(F)F)S(=O)(=O)c3ccccc3)cc2)C(F)(F)F)cc1 (stereo unspecified)

IC50 [7]: > 10 µM
SMILES: CN(c1ccc(C(O)C(F)(F)F)cc1)S(=O)(=O)c1ccccc1 (stereo unspecified)

remaining at 0.5 h, 1 µM [6]: 36%
SMILES: CC(C)(C)CN(c1ccc(C(O)(C#Cc2ccc(S(C)(=O)=O)cc2)C(F)(F)F)cc1)S(=O)(=O)c1ccccc1 (stereo unspecified)

IC50 [7]: > 10 µM
SMILES: CN(c1ccc(C(O)(c2nnn[nH]2)C(F)(F)F)cc1)S(=O)(=O)c1ccccc1 (stereo unspecified)

remaining at 0.5 h, 1 µM [6]: < 5%
SMILES: CS(=O)(=O)c1ccc(C#CC(O)(c2ccc(N(CC3CCCC3)S(=O)(=O)c3ccccc3)cc2)C(F)(F)F)cc1 (stereo unspecified)

IC50 [7]: > 10 µM
SMILES: CN(c1ccc(C(O)(c2nnc[nH]2)C(F)(F)F)cc1)S(=O)(=O)c1ccccc1 (stereo unspecified)

SMILES: CC(C)CN(c1ccc(C(O)(C#Cc2ccc(S(C)(=O)=O)cc2)C(F)(F)F)cc1)S(=O)(=O)c1cccc(C#N)c1 (stereo unspecified)
Activity [8]: Non-toxic
